# ChEMBL document CHEMBL2150921, “Synthesis, structure-activity relationships, and docking studies of N-phenylarylformamide derivatives (PAFAs) as non-nucleoside HIV reverse transcriptase inhibitors” (Eur J Med Chem, 2012)
# Experiments:
# [1] = target: Human immunodeficiency virus type 1 reverse transcriptase (Human immunodeficiency virus 1, UniProt Q72547); test: Inhibition of wild type HIV1 reverse transcriptase activity using poly (rA)/oligo (dT)15 homopolymer template after 1 hr by ELISA
# Method in brief: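 Wild-type RT; oligo(dT) immobilized on plates, poly(rA) template, biotin-11-dUTP incorporation. Reaction: 50 mM Tris-HCl pH 8.3, 3 mM MgCl2, 75 mM KCl, 5 mM DTT, 0.13 mg/mL BSA, […]; 37 °C, 1 h. Detection by streptavidin-alkaline phosphatase and PNPP (30 min, 37 °C), stopped with 0.5 M NaOH.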
# [2] = tested on: Human immunodeficiency virus 1; test: Antiviral activity against wild type HIV1 3B infected in human C8166 cells assessed as protection against virus-induced cytopathic effect after 3 days by syncytium reduction assay; type: functional, organism-based; conditions: Human immunodeficiency virus 1, 3B, C8166, 72 h
# Method in brief: (§1)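 C8166 cells (4 × 10⁵/mL) infected at MOI 0.06 in presence of graded compound concentrations; AZT and GW678248 as drug controls. After 3 days culture, syncytia (multinucleated giant cells) counted under inverted microscope; EC50 taken as concentration blocking 50% syncytium formation. Mean of at least two separate experiments.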
# C8166 = test: Cytotoxicity against human C8166 cells assessed as decrease in cell viability by MTT assay; type: functional
# Method in brief: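 Uninfected C8166 cells exposed to compound; viability read by MTT colorimetric assay at A570/630. CC50, the concentration reducing viable cells by 50%, taken from dose-response curve. Mean of at least two separate experiments.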
# [3] = Therapeutic index, ratio of CC50 for human C8166 cells to EC50 for HIV1 A17 harbouring RT K103N/Y181C mutant infected in human C8166 cells; type: cell-based; conditions: read-out: Ratio CC50/EC50
# Method in brief: (§2)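 CC50 from MTT assay on uninfected C8166 cells (A570/630, dose-response curve, 50% viable cell reduction) divided by EC50 from 3-day syncytium reduction assay in C8166 cells (4 × 10⁵/mL) infected at M.O.I 0.06; syncytia scored microscopically. Values are means of at least two separate experiments.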
# [4] = tested on: Human immunodeficiency virus 1; test: Antiviral activity against HIV1 A17 harbouring RT K103N/Y181C mutant infected in human C8166 cells assessed as protection against virus-induced cytopathic effect after 3 days by syncytium reduction assay; type: functional, organism-based; conditions: Human immunodeficiency virus 1, A17, C8166, 72 h
# Method in brief: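 C8166 cells (4 × 10⁵/mL) infected at M.O.I 0.06 in the presence of various compound concentrations; cultured 3 days, syncytia (multinucleated giant cells) scored under inverted microscope; EC50 = concentration blocking syncytia formation by 50%. AZT and GW678248 as drug controls. Mean of at least two separate experiments.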
# [5] = tested on: Human immunodeficiency virus 2; test: Antiviral activity against HIV2 ROD infected in human C8166 cells assessed as protection against virus-induced cytopathic effect after 3 days by syncytium reduction assay; type: functional, organism-based; conditions: Human immunodeficiency virus 2, ISOLATE ROD, C8166, 72 h; method in brief: as §1
# [6] = Therapeutic index, ratio of CC50 for human C8166 cells to EC50 for wild type HIV1 3B infected in human C8166 cells; type: cell-based; conditions: C8166 cells infected with wild type HIV1 3B, read-out: Ratio CC50/EC50; method in brief: as §2
Compound,IC50 [1] [µM],EC50 [2] [µM],CC50 (C8166) [µM],selectivity ratio [3],EC50 [4] [µM],EC50 [5] [µM],selectivity ratio [6]
Cc1cc(S(N)(=O)=O)ccc1NC(=O)COc1ccc(Cl)cc1C(=O)c1cc(Cl)cc(C#N)c1,0.00269,0.000103,> 387,> 1.37e+06,0.00028,–,–
Cc1cc(S(N)(=O)=O)ccc1NC(=O)COc1ccc(Cl)cc1NC(=O)c1cccc(Cl)c1,–,0.00319,59.7,39.9,1.49,52.5,18700
Cc1cc(S(N)(=O)=O)ccc1NC(=O)COc1ccc(Cl)cc1NC(=O)c1ccccc1,–,0.00367,207,130,1.59,72.1,56500
Cc1cc(S(N)(=O)=O)ccc1NC(=O)COc1ccc(Cl)cc1NC(=O)c1ccccc1C,–,0.0179,67.3,29.4,2.29,55.5,3750
Cc1cccc(C(=O)Nc2cc(Cl)ccc2OCC(=O)Nc2ccc(S(N)(=O)=O)cc2C)c1,–,0.00146,52.9,115,0.46,29.6,36200
Cc1ccc(C(=O)Nc2cc(Cl)ccc2OCC(=O)Nc2ccc(S(N)(=O)=O)cc2C)cc1,–,0.0051,54.2,58.2,0.93,57.3,10600
Cc1cc(S(N)(=O)=O)ccc1NC(=O)COc1ccc(Cl)cc1NC(=O)c1cccc(F)c1,–,0.00353,243,239,1.02,186,68800
Cc1cc(S(N)(=O)=O)ccc1NC(=O)COc1ccc(Cl)cc1NC(=O)c1ccccc1[N+](=O)[O-],–,0.0003,54.8,188,0.29,11.8,185000
Cc1cc(S(N)(=O)=O)ccc1NC(=O)COc1ccc(Cl)cc1NC(=O)c1cccc([N+](=O)[O-])c1,–,0.00066,58.8,128,0.46,36.1,89400
Cc1cc(S(N)(=O)=O)ccc1NC(=O)COc1ccc(Cl)cc1NC(=O)c1cccc(C(F)(F)F)c1,–,1.51,124,2.34,52.9,81.3,82
COc1ccc(C(=O)Nc2cc(Cl)ccc2OCC(=O)Nc2ccc(S(N)(=O)=O)cc2C)cc1,–,0.204,69.5,3.85,18.1,58.8,340
Cc1ccc(C(=O)Nc2cc(Cl)ccc2OCC(=O)Nc2ccc(S(N)(=O)=O)cc2C)c(C)c1,–,0.00056,47.6,543,0.09,41.4,85300
Cc1ccc(C)c(C(=O)Nc2cc(Cl)ccc2OCC(=O)Nc2ccc(S(N)(=O)=O)cc2C)c1,–,0.00037,79.7,560,0.14,27.7,213000
Cc1ccc(C(=O)Nc2cc(Cl)ccc2OCC(=O)Nc2ccc(S(N)(=O)=O)cc2C)cc1C,0.00114,0.00032,84.1,836,0.1,4.37,261000
Cc1cc(C)cc(C(=O)Nc2cc(Cl)ccc2OCC(=O)Nc2ccc(S(N)(=O)=O)cc2C)c1,–,0.00116,36.5,110,0.33,25.9,31300
Cc1cc(S(N)(=O)=O)ccc1NC(=O)COc1ccc(Cl)cc1NC(=O)c1ccc(Cl)cc1Cl,–,0.00297,61.1,187,0.33,14.4,20600
Cc1cc(S(N)(=O)=O)ccc1NC(=O)COc1ccc(Cl)cc1NC(=O)c1cc(Cl)ccc1Cl,–,0.00234,42.1,100,0.42,21.6,18000
Cc1cc(S(N)(=O)=O)ccc1NC(=O)COc1ccc(Cl)cc1NC(=O)c1ccc(Cl)c(Cl)c1,–,0.0514,158,138,1.14,55.5,3060
Cc1cc(S(N)(=O)=O)ccc1NC(=O)COc1ccc(Cl)cc1NC(=O)c1cc(Cl)cc(Cl)c1,–,0.00027,72.4,268,0.27,18,271000
Cc1cc(S(N)(=O)=O)ccc1NC(=O)COc1ccc(Cl)cc1NC(=O)c1cc(Cl)cc(Br)c1,–,3.09,114,4.11,27.8,61.5,37
Cc1cc(S(N)(=O)=O)ccc1NC(=O)COc1ccc(Cl)cc1NC(=O)c1cc(Br)cc(Br)c1,–,0.0459,89.7,64.7,1.39,56.5,1950
Cc1cc(S(N)(=O)=O)ccc1NC(=O)COc1ccc(Cl)cc1NC(=O)c1cc(Cl)cc(C#N)c1,0.00205,0.00096,131,454,0.29,23.2,136000
Cc1cc(S(N)(=O)=O)ccc1NC(=O)COc1ccc(Cl)cc1NC(=O)/C=C/c1ccccc1,–,95.4,163,1.06,154,77.5,2
Cc1cc(S(N)(=O)=O)ccc1NC(=O)COc1ccc(Cl)cc1NC(=O)Cc1c(Cl)cccc1Cl,–,249,> 359,> 1.49,241,160,> 2
Cc1cc(S(N)(=O)=O)ccc1NC(=O)COc1ccc(Cl)cc1NC(=O)c1cccc2ccccc12,–,0.109,> 382,> 17.7,21.5,97.7,> 3500
Cc1cc(S(N)(=O)=O)ccc1NC(=O)COc1ccc(Cl)cc1NC(=O)c1ccc2ccccc2c1,–,0.101,37.6,4.22,8.91,31.6,373
Cc1cn([C@H]2C[C@H](N=[N+]=[N-])[C@@H](CO)O2)c(=O)[nH]c1=O [ZIDOVUDINE],–,–,4910,216000,–,–,422000
